Source: publication PMC8220551 (International Journal of Pharmaceutics: X, 2021)

Test: Permeation study in Kerski diffusion cells with PermeaPad biomimetic barrier
Format: in vitro ADME
Settings: in the investigated time interval (up to 60 min), pH 7.4, 37 °C
Procedure, shortened: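 Drug-loaded minitablets, composite films or solutions (0.2 mg per 0.64 cm2) placed in donor; composites applied to buffer-moistened membrane. Acceptor: 10 mM dipotassium hydrogen phosphate, pH 7.4, stirred 350 rpm, 37 °C. Samples at 5, 10, 15, 20, 25, 30, 40, 50, 60 min with medium replacement. Quantified by HPLC with fluorescence detection (excitation 278 nm); mean ± SD, n = 3.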

## NC(=O)CC[C@@H]1NC(=O)[C@H](Cc2ccccc2)NC(=O)[C@H](Cc2ccc(O)cc2)NC(=O)CCSSC[C@@H](C(=O)N2CCC[C@H]2C(=O)N[C@H](CCCN=C(N)N)C(=O)NCC(N)=O)NC(=O)[C@H](CC(N)=O)NC1=O [DDAVP, 1-desamino-8-D-arginin-vasopressin]
  cumulative drug concentration permeated: ~2.6 μg/cm^2
